ChEMBL document CHEMBL5608194, “Novel neuroprotective 5,6-dihydropyrido[2',1':2,3]imidazo[4,5-c]quinoline derivatives acting through cholinesterase inhibition and CB2 signaling modulation” (Eur J Med Chem, 2024)
Active and inactive are the calls of the source. The calls are words filed in the database; no cut-off is given here.

How the values were obtained:
SH-SY5Y [1] = assay: Cytotoxicity against human SH-SY5Y cells assessed as cell death at 10 uM incubated for 72 hrs by propidium iodide staining based fluorescence assay; assay type: toxicity
Outline: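 SH-SY5Y differentiated to neuron-like phenotype with 10 μM all-trans retinoic acid for 48 h, 20 000 cells/well. Compounds from DMSO stocks (DMSO ≤0.5 %) added, then 72 h exposure. Control wells lysed with 1 % Triton X-100 for 1 min, then all wells stained with propidium iodide for fluorescence read-out. Dead-cell proportion expressed relative to Triton X-100-treated control.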

SH-SY5Y [2] = assay: Neuroprotective activity against ATRA-differentiated and 3-NPA induced cell death in human SH-SY5Y cells assessed as cell death at 0.1 uM incubated for 48 hrs by propidium iodide staining based fluorescence assay (reference value: 100%); assay type: functional
Outline: (§1)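 ATRA-differentiated SH-SY5Y co-treated with compound and 20 mM 3-nitropropionic acid for 48 h; cell death by propidium iodide fluorescence, 3-NPA-treated signal set to 100 %.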

SH-SY5Y [3] = assay: Neuroprotective activity against ATRA-differentiated and 3-NPA induced cell death in human SH-SY5Y cells assessed as cell death at 1 uM incubated for 48 hrs by propidium iodide staining based fluorescence assay (reference value: 100%); assay type: functional; outline: as §1
SH-SY5Y [4] = assay: Neuroprotective activity against ATRA-differentiated and 3-NPA induced cell death in human SH-SY5Y cells assessed as cell death at 10 uM incubated for 48 hrs by propidium iodide staining based fluorescence assay (reference value: 100%); assay type: functional; outline: as §1
SH-SY5Y [5] = assay: Neuroprotective activity against ATRA-differentiated and MPP+ induced cell death in human SH-SY5Y cells assessed as cell death at 0.1 uM incubated for 24 hrs by propidium iodide staining based fluorescence assay (reference value: 100%); assay type: functional
Outline: (§2)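 ATRA-differentiated SH-SY5Y co-treated with compound and 5 mM MPP+ for 24 h; cell death by propidium iodide fluorescence, MPP+-treated signal set to 100 %.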

SH-SY5Y [6] = assay: Neuroprotective activity against ATRA-differentiated and MPP+ induced cell death in human SH-SY5Y cells assessed as cell death at 1 uM incubated for 24 hrs by propidium iodide staining based fluorescence assay (reference value: 100%); assay type: functional; outline: as §2
SH-SY5Y [7] = assay: Neuroprotective activity against ATRA-differentiated and MPP+ induced cell death in human SH-SY5Y cells assessed as cell death at 10 uM incubated for 24 hrs by propidium iodide staining based fluorescence assay (reference value: 100%); assay type: functional; outline: as §2
SH-SY5Y [8] = assay: Neuroprotective activity against ATRA-differentiated and MPP+ induced cell death in human SH-SY5Y cells assessed as cell death at 1 uM by LDH release assay (reference value: 100%); assay type: functional
Outline: (§3)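 ATRA-differentiated SH-SY5Y co-treated with 5 mM MPP+ and compound; cell death by commercial LDH release kit; MPP+ value set to 100 %; triplicates on at least three independent days.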

SH-SY5Y [9] = assay: Neuroprotective activity against MPP+ induced cell death in human SH-SY5Y cells assessed as cell death at 1 uM by YOPRO-1 staining based assay; assay type: functional
Outline: (§4)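 Neuron-like SH-SY5Y co-treated with compound and 5 mM MPP+ for 24 h; centrifuged at 500 × g, medium replaced by 1 μM YO-PRO1 in PBS for 15 min at room temperature; fluorescence 488/530 nm; MPP+ signal set to 100 %; triplicates on at least three independent days.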

SH-SY5Y [10] = assay: Neuroprotective activity against MPP+ induced cell death in human SH-SY5Y cells assessed as cell death at 1 uM incubated for 24 hrs by Cas-3, 7 staining based assay; assay type: functional
Outline: (§5)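 Caspase-3/7 activation with Ac-DEVD-AFC substrate after 24 h co-treatment of neuron-like SH-SY5Y with compound and 5 mM MPP+; MPP+ signal set to 100 %; triplicates on at least three independent days.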

SH-SY5Y [11] = assay: Inhibition of MPP+ induced superoxide radical production in human SH-SY5Y cells at 1 uM incubated for 24 hrs by microplate reader assay (reference value: 100%); assay type: functional
Outline: (§6)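 Neuron-like SH-SY5Y co-treated with 5 mM MPP+ and compound for 24 h; centrifuged at 500 × g, medium replaced with 10 μM dihydroethidium in PBS for 30 min, fluorescence 500/580 nm; MPP+ signal set to 100 %; triplicates on at least four independent days.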

SH-SY5Y [12] = assay: Inhibition of MPP+ induced mitochondrial superoxide radical production in human SH-SY5Y cells at 0.1 to 10 uM incubated for 24 hrs by MitoSOX staining based microplate reader assay; assay type: functional, cell-based; details: dose 0.1-10 µM
Outline: (§7)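 Neuron-like SH-SY5Y (20 000 cells/well) co-treated with 5 mM MPP+ and compound for 24 h; plates centrifuged, medium replaced by 5 μM MitoSOX in HBSS, 30 min at 37 °C, fluorescence 500/580 nm; MPP+ signal set to 100 %; triplicates on at least four independent days.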

SH-SY5Y [13] = assay: Inhibition of MPP+ induced mitochondrial depolarization in human SH-SY5Y cells at 0.1 uM incubated for 2 hrs by JC10 staining based confocal laser scanning microscopy; assay type: functional
Outline: (§8)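 ATRA-differentiated SH-SY5Y co-treated with 5 mM MPP+ and compound for 2 h; mitochondrial membrane potential by JC10 ratiometric red/green signal (plate) and confocal imaging of JC10-stained cells (50 000 cells/well slides); DMSO control set to 100 %; triplicates on three independent days.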

SH-SY5Y [14] = assay: Inhibition of MPP+ induced mitochondrial depolarization in human SH-SY5Y cells at 1 uM incubated for 2 hrs by JC10 staining based confocal laser scanning microscopy; assay type: functional; outline: as §8
Acetylcholinesterase = Acetylcholinesterase (Electrophorus electricus, UniProt O42275); assay: Inhibition of electric eel AChE using acetylthiocholine as substrate by Ellman's method
Cholinesterase = Cholinesterase (Equus caballus, UniProt P81908); assay: Inhibition of equine serum BChE using butyrylthiocholine as substrate by Ellman's method
Outline: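 Equine serum BChE (0.2 U/mL final) with 40 μM butyrylthiocholine and 100 μM DTNB, modified Ellman spectrophotometry; compounds from DMSO diluted in water, five inhibitor concentrations; IC50 from regression of v0/vi versus inhibitor concentration; triplicate.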

[15] = Selectivity index, ratio of IC50 for electric eel AChE to IC50 for equine serum BChE
Outline: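 Ratio of IC50 values from modified Ellman spectrophotometric assays with electric eel AChE and equine serum BChE. Each used enzyme at 0.2 U/mL final, acetylthiocholine or butyrylthiocholine at 40 μM, and DTNB at 100 μM. Inhibitors were dissolved in DMSO, diluted in water, and tested at five concentrations in triplicate. IC50 came from regression of v0/vi against inhibitor concentration.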

SH-SY5Y [16] = assay: Cytotoxicity against human SH-SY5Y cells at 10 uM; assay type: toxicity, cell-based
Outline: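 SH-SY5Y differentiated to neuron-like phenotype with 10 μM all-trans retinoic acid for 48 h, 20 000 cells/well, then exposed to compound for 72 h (DMSO ≤0.5 %). Propidium iodide exclusion fluorescence; dead-cell proportion expressed relative to Triton X-100 (1 %, 1 min) lysed control.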

SH-SY5Y [17] = assay: Potentiation of MPP+ induced toxicity in human SH-SY5Y cells assessed as increase in cell death at 10 uM; assay type: cell-based
Outline: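 Neuron-like SH-SY5Y co-treated for 24 h with 5 mM MPP+, compound and CB2 inverse agonist AM630 or antagonist SR144528 at 0.1, 1 or 10 μM; CB2 ligands also tested alone and with MPP+; cell death read-out; triplicates on three independent days.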

SH-SY5Y [18] = assay: Inhibition of MPP+ induced mitochondrial superoxide radical production in human SH-SY5Y cells at 10 uM incubated for 24 hrs by MitoSOX staining based microplate reader assay (reference value: 100%); assay type: functional; outline: as §7
SH-SY5Y [19] = assay: Neuroprotective activity against ATRA-differentiated and MPP+ induced cell death in human SH-SY5Y cells assessed as cell death at 10 uM by LDH release assay (reference value: 100%); assay type: functional; outline: as §3
SH-SY5Y [20] = assay: Neuroprotective activity against MPP+ induced cell death in human SH-SY5Y cells assessed as cell death at 10 uM by YOPRO-1 staining based assay; assay type: functional; outline: as §4
SH-SY5Y [21] = assay: Neuroprotective activity against MPP+ induced cell death in human SH-SY5Y cells assessed as cell death at 10 uM incubated for 24 hrs by Cas-3, 7 staining based assay; assay type: functional; outline: as §5
SH-SY5Y [22] = assay: Inhibition of MPP+ induced superoxide radical production in human SH-SY5Y cells at 10 uM incubated for 24 hrs by microplate reader assay (reference value: 100%); assay type: functional; outline: as §6

Chain of Cholinesterase (P81908 whole entry): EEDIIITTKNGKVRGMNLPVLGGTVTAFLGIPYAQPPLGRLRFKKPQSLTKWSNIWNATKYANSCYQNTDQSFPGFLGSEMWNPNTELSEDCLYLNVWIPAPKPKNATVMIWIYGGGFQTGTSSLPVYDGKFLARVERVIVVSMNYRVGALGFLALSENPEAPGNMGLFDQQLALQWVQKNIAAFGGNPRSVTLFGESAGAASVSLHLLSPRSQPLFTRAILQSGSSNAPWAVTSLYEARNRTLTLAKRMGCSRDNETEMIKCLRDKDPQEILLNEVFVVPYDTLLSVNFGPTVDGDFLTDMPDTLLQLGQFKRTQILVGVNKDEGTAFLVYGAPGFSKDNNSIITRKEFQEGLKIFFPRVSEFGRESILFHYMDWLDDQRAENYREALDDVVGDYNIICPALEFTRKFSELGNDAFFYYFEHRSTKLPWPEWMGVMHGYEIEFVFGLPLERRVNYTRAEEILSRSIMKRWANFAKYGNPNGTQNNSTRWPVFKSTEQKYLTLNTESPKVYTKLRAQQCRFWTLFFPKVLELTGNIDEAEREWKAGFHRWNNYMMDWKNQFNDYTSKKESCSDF
Chain of Acetylcholinesterase (O42275 whole entry): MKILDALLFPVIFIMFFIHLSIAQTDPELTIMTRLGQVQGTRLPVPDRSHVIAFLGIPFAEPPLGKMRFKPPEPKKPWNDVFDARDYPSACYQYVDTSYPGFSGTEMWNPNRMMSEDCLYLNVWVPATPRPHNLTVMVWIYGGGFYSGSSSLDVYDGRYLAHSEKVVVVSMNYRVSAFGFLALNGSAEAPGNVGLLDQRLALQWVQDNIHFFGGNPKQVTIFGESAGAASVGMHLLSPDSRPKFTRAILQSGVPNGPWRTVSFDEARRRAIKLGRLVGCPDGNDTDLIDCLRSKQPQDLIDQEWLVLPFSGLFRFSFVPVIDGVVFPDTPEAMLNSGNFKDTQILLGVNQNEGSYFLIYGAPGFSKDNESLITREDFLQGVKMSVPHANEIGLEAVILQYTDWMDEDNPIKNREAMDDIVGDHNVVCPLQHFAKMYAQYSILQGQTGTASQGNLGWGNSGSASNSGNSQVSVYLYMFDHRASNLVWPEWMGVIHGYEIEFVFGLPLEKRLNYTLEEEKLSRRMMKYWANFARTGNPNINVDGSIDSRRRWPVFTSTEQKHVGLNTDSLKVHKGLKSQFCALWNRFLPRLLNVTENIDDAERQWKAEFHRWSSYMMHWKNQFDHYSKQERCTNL

| Structure (SMILES) | Activity (SH-SY5Y [1]) | Activity (SH-SY5Y [2]) | Activity (SH-SY5Y [3]) | Activity (SH-SY5Y [4]) | Activity (SH-SY5Y [5]) | Activity (SH-SY5Y [6]) | Activity (SH-SY5Y [7]) | also measured |
| --- | --- | --- | --- | --- | --- | --- | --- | --- |
| Cc1ccn2c3c(nc2c1)-c1ccccc1NC31CCCCC1 | 11.4% | 75.5% | 62.6% | 55.2% | 60.8% | 38.2% | 75% | Activity (SH-SY5Y [8]): 65.4%; Activity (SH-SY5Y [9]): 58.1%; Activity (SH-SY5Y [10]): 52.6%; inhibition at 1 µM (SH-SY5Y [11]): 67.1%; inhibition (SH-SY5Y [12]): inactive; inhibition at 0.1 µM (SH-SY5Y [13]): 78.7%; inhibition at 1 µM (SH-SY5Y [14]): 100%; IC50 (Acetylcholinesterase): 16.4 µM; IC50 (Cholinesterase): 10.4 µM; Ratio IC50 [15]: 1.57 |
| Cc1ccn2c3c(nc2c1)-c1ccccc1NC3(C)C | 13% | 86.2% | 62.4% | 52.9% | 65.7% | 46.1% | 59.7% |  |
| Cc1ccn2c3c(nc2c1)-c1ccccc1NC31CCC(C)CC1 (configuration not stated) | 10.9% | 82.4% | 66.8% | 67% | 61.6% | 38.4% | 105.9% |  |
| Brc1ccc2nc3c(n2c1)C1(CCCCCC1)Nc1ccccc1-3 | 13.5% | 90.7% | 81.4% | 73.5% | 56.5% | 43.5% | 96.4% |  |
| CC(=O)N[C@@H](CS)C(=O)O [ACETYLCYSTEINE] |  | 95.5% | 80.8% | 37% |  |  |  |  |
| COc1ccc(C(=O)c2c(C)n(CCN3CCOCC3)c3cc(I)ccc23)cc1 |  |  |  |  |  |  |  | Activity (SH-SY5Y [16]): Toxic; Activity (SH-SY5Y [17]): > 12% |
| Cc1cccn2c3c(nc12)-c1ccccc1NC31CCCCCC1 | 9.3% | 83.8% | 71% | 60.3% | 67.2% | 38.8% | 91.4% |  |
| CC1CCC2(CC1)Nc1ccccc1-c1nc3ccccn3c12 (configuration not stated) | 12% | 82.3% | 64.2% | 64.5% | 67.6% | 33.6% | 97.3% |  |
| CC1CCC2(CC1)Nc1ccccc1-c1nc3ccc(Br)cn3c12 (configuration not stated) | 9.3% | 92.1% | 71.3% | 64% | 74.2% | 52.3% | 126.5% |  |
| c1ccc2c(c1)NC1(CCCC1)c1c-2nc2ccccn12 | 10.1% | 67.7% | 57.7% | 54.5% | 63.9% | 28.2% | 42.6% |  |
| Cc1ccn2c3c(nc2c1)-c1ccccc1NC31CCCC1 | 10.4% | 86.9% | 59% | 48.6% | 73.1% | 31.9% | 68.9% |  |
| Cc1cccn2c3c(nc12)-c1ccccc1NC31CCCCC1 | 9.2% | 76.6% | 66.1% | 61.8% | 77.7% | 44.4% | 45.6% |  |
| Cc1cccn2c3c(nc12)-c1ccccc1NC31CCC(C)CC1 (configuration not stated) | 9% | 86% | 65% | 64.5% | 91.8% | 53% | 94% |  |
| Cc1ccc(Cn2nc(C(=O)N[C@@H]3C(C)(C)[C@@H]4CC[C@@]3(C)C4)cc2-c2ccc(Cl)c(C)c2)cc1 |  |  |  |  |  |  |  | Activity (SH-SY5Y [16]): Non-Toxic; Activity (SH-SY5Y [17]): Toxic |
| c1ccc2c(c1)NC1(CCCCCC1)c1c-2nc2ccccn12 | 10.4% | 74% | 69.9% | 69% | 45.8% | 28.6% | 73.6% |  |
| Cc1cccn2c3c(nc12)-c1ccccc1NC31CCCC1 | 8.2% | 79.2% | 65.3% | 60.5% | 86.7% | 48% | 52.8% |  |
| Cc1cccn2c3c(nc12)-c1ccccc1NC3(C)C | 11% | 96.6% | 69.9% | 56.4% | 79.6% | 48.6% | 70.8% |  |
| Brc1ccc2nc3c(n2c1)C1(CCCCC1)Nc1ccccc1-3 | 12.3% | 97.7% | 88.4% | 59.5% | 94.8% | 56.5% | 33.9% | inhibition at 10 µM (SH-SY5Y [18]): 58.8%; Activity (SH-SY5Y [19]): 64.7%; Activity (SH-SY5Y [20]): 58%; Activity (SH-SY5Y [21]): 55.8%; inhibition at 10 µM (SH-SY5Y [22]): 65.6%; inhibition at 0.1 µM (SH-SY5Y [13]): 91.7%; inhibition at 1 µM (SH-SY5Y [14]): 100%; IC50 (Acetylcholinesterase): 20 µM; IC50 (Cholinesterase): 19.6 µM; Ratio IC50 [15]: 1.02 |
